A short description of series [1]: Toxicity in CF1 mouse assessed as induction of motor impairment during acute (1 hr) observation period by rotarod assay. As to conditions: CF1, mouse, in vivo. The essentials:
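Male CF-1 mice, ip dosing in miglyol 840/DMSO (95%/5%), up to 800 mg/kg. Rotarod at 6 rpm done 1 h after dosing, on the same animals just before 6 Hz testing. Falling three times within one minute scored as impaired; animals also inspected visually.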
On the technique in general: Falling from the rotarod earlier than controls is read as motor impairment.

The nature of series [2]: Tmax in CD1 mouse at 20 mg/kg, ip measured after 0.083 to 24 hrs by LC-MS/MS analysis. The settings on record: in vivo. Type of series: ADME, organism-based.
Series [3] is filed under the species Danio rerio. Kind of series: Anti-seizure activity in Zebrafish. Type of series: functional, organism-based. The procedure, abridged:
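Single 7 dpf zebrafish larvae per well, pretreated 1 h at […] with compound (10 or 5 μM) in E3 buffer from DMSO stock. Then 15 mM PTZ added and movement tracked 15 min in 1-min bins. VPA 5 and 10 mM as positive controls, n=8 per group, one-way ANOVA.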

Series [4] is described as follows: AUClast in CD1 mouse at 20 mg/kg, ip measured after 0.083 to 24 hrs by LC-MS/MS analysis. The format is ADME, organism-based. More on the design: time lower 0.083 hr, dose 20 mg/kg, time upper 24 hr, route intraperitoneal. As to conditions: in vivo. The essentials: (§1)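 Male CD-1 mice, 3 per route. Oral and ip at 20 mg/kg by gavage needle; iv at 5 mg/kg by tail vein. Vehicles were 20% DMA:40% PEG300:40% H2O for oral/iv and 5% DMSO:95% Neobee for ip. Blood sampled 0.083–24 h, plasma protein-precipitated with acetonitrile plus internal standard, LC-MS/MS (MRM). Non-compartmental analysis, linear trapezoidal AUC.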

Series [5] is filed under the species Danio rerio. Kind of series: Anti-seizure activity in Zebrafish larvae assessed as reduction in PTZ-induced increase in total swimming distance in 15 mins at 5 uM pre-incubated for 1 hr prior to PTZ-induced seizure induction relative to control. The format is functional. More on the design: scale not given: the % may be the effect or the level left.
Series [6] can be described thus: Half life in CD1 mouse at 20 mg/kg, ip measured after 0.083 to 24 hrs by LC-MS/MS analysis. The format is ADME, organism-based. As to conditions: in vivo. The essentials: as §1
Series [7] is filed under the species Danio rerio. Kind of series: Anti-seizure activity in Zebrafish larvae assessed as reduction in PTZ-induced increase in total swimming distance in 15 mins at 10 uM pre-incubated for 1 hr prior to PTZ-induced seizure induction relative to control. The format is functional. Set-up: scale not given: the % may be the effect or the level left.
Series [8] in a line: Toxicity in Zebrafish. Set-up: species or system Danio rerio. The settings on record: in vivo, read-out: LD50 (the source's name).
A short description of series [9]: Cmax in CD1 mouse at 20 mg/kg, ip measured after 0.083 to 24 hrs by LC-MS/MS analysis. The format is ADME, organism-based. More on the design: dose 20 mg/kg, route intraperitoneal. As to conditions: in vivo. The procedure, abridged: as §1
A short description of series [10]: Half life in mouse. As to conditions: in vivo. Type of series: ADME, organism-based.
Series [11] is described as follows: Toxicity in mouse HT22 cells assessed as inhibition of cell viability at 50 uM incubated for 48 hrs by Cell-titer-Blue dye based fluorescence spectrophotometry relative to control. More on the design: species or system HT-22. The settings on record: read-out: Activity. The procedure, abridged:
(§2)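 HT-22 cells in DMEM high glucose with 10% FBS, 2000 per well. Serially diluted compound added after 12 h, incubated 48 h. […] Background subtracted, normalized to control wells.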

Series [12] is described as follows: Toxicity in mouse HT22 cells assessed as inhibition of cell viability at 10 uM incubated for 48 hrs by Cell-titer-Blue dye based fluorescence spectrophotometry relative to control. As to conditions: read-out: Activity. More on the design: species or system HT-22. The procedure, abridged:
as §2

The species entered for series [13] is Danio rerio. Kind of series: Increase in ATP concentration in zebrafish at 1 uM incubated for 24 hrs by fluorometric ATP assay relative to control. Type of series: functional. The essentials:
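7 dpf zebrafish larvae, one per well, kept at 28.5°C for 24 h with compound in E3 buffer (DMSO stock). DMSO vehicle in control wells. Twelve fish per condition pooled, flash-frozen, homogenized in ATP buffer and centrifuged. ATP in the supernatant read by fluorescence at ex 535/em 587 nm, normalized to total protein (BCA), and expressed as nmole/mg relative to DMSO control. n = 7–13.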

The subject of another series is Mus musculus. As to the kind of experiment: Anti-seizure activity in ip dosed CF1 mouse assessed as attenuation of psychomotor seizures at stimulus intensities of 42 mA at pre-treated at 1 hr before test by 6 Hz limbic seizure test relative to control. The format is functional.
A short description of series [14]: Drug reactivity with 2-mercaptoethanol measured over 6 hrs. Type of series: physicochemical.

The structures appear in SMILES notation. Where only a bound is given, the exact number is not on record here.

The TD50 is the 50% point of the dose-response relation for the toxic effect studied. By Tmax is commonly meant the time at which the peak concentration occurs. A word on the EC50: it is the concentration giving half of the maximal effect. For orientation: AUC(0-t) means the area under the concentration-time curve up to a stated or last time point. In general, half-life refers to the time in which the quantity being followed falls by half. One may read the Cmax as the highest concentration seen after dosing. The term ED50 denotes the dose at which the effect has come halfway, by size or by number of responders.

Turning to `CC[C@@H](C(N)=O)N1CCCC1=O`, the TD50 at 1 h in series [1] is greater than 500 mg/kg.

Regarding `C#CCNC1=CC(=O)c2ccccc2C1=O`, the Tmax in series [2] stood at 15 min. The EC50 in the series listed under Danio rerio [3] was 20 µM. The AUC(0-t) in series [4] amounted to 978 ng·h/mL. Further, the Activity is given as 7.4% in the series listed under Danio rerio [5] and 5.4% in the series filed under Danio rerio [7]. In addition, the half-life in [6] and in [10] was 66 min each time. In addition, the LC50 in series [8] is greater than 20 µM. Moreover, the highest level in series [9] (Cmax) was 1490 ng/mL.

As for `O=C1C=C(NCC2CC2)C(=O)c2ccccc21`, the Activity in the series filed under Danio rerio [5] and in the series listed under Danio rerio [7] was -10.1% each time. Further, in series [11], the inhibition at 48 h, 50 µM turned out to be 54.1%. In [12], the inhibition at 48 h, 10 µM is 16.8%.

On to `CCC(O)CNC1=CC(=O)c2ccccc2C1=O` (stereo not drawn), for which the inhibition at 48 h, 50 µM in [11] worked out at 69%. Moreover, the inhibition at 48 h, 10 µM in series [12] stood at 38.6%.

Regarding `O=C1C=C(NCCC2CCCCC2)C(=O)c2ccccc21`, in series [11], the inhibition at 48 h, 50 µM was 2.09%. In addition, the inhibition at 48 h, 10 µM in series [12] is 0.07%.

As for `CC(C)(C)CNC1=CC(=O)c2ccccc2C1=O`, in series [11], the inhibition at 48 h, 50 µM was determined as 22.4%. Moreover, the inhibition at 48 h, 10 µM in [12] turned out to be 10.8%.

Turning to `O=C1C=C(NCCC2CC2)C(=O)c2ccccc21`, the inhibition at 48 h, 50 µM in series [11] turned out to be 56.4%. Besides, in series [12], the inhibition at 48 h, 10 µM was 34.7%.

On to `CC1=C(NCCC(C)(C)C)C(=O)c2ccccc2C1=O`, for which the Activity in the series filed under Danio rerio [5] worked out at 3.3%. Moreover, the inhibition at 48 h, 50 µM in [11] was 17.5%. For the same compound, the inhibition at 48 h, 10 µM in [12] worked out at 10.2%.

For the compound `CC(C)(C)CCCNC1=CC(=O)c2ccccc2C1=O`, in the series listed under Danio rerio [5], the Activity was -3%. In addition, the inhibition at 48 h, 50 µM in series [11] came out at 6.75%. Moreover, the inhibition at 48 h, 10 µM in [12] is 3.81%.

As to `CC(C)(O)CCNC1=CC(=O)c2ccccc2C1=O`, the figures for the Activity in the series listed under Danio rerio [5] and in the series filed under Danio rerio [7] were 9.5% and -5.6%, respectively. For the same compound, the inhibition at 48 h, 50 µM in series [11] turned out to be 59.7%. Besides, the inhibition at 48 h, 10 µM in series [12] was found to be 25.5%.

Consider `CC(C)=CCNC1=CC(=O)c2ccccc2C1=O`, for which the Activity in the series filed under Danio rerio [5] is -4.4%. Also, in series [11], the inhibition at 48 h, 50 µM is 38.3%. In addition, the inhibition at 48 h, 10 µM in [12] was determined as 15%.

With `CC(C)CCCNC1=CC(=O)c2ccccc2C1=O`, in series [11], the inhibition at 48 h, 50 µM stood at 21.3%. Moreover, the inhibition at 48 h, 10 µM in series [12] was 28.8%.

For the compound `CC(O)CCNC1=CC(=O)c2ccccc2C1=O` (stereo not drawn), the Activity in the series listed under Danio rerio [5] is 0.78%. In addition, in series [11], the inhibition at 48 h, 50 µM was determined as 64.2%. The inhibition at 48 h, 10 µM in [12] came to 19.4%.

Consider `CC1=C(NCCC(C)C)C(=O)c2ccccc2C1=O`, for which the inhibition at 48 h, 50 µM in series [11] worked out at 21.4%. In addition, the inhibition at 48 h, 10 µM in series [12] was 11.2%.

On to `CC(C)CC(C)NC1=CC(=O)c2ccccc2C1=O` (stereo not drawn), for which, in series [11], the inhibition at 48 h, 50 µM turned out to be 15%. In addition, the inhibition at 48 h, 10 µM in series [12] worked out at 2.09%.

Consider `O=C1C=C(NCCC2CCCC2)C(=O)c2ccccc21`, for which the Activity in the series listed under Danio rerio [5] is recorded as 45%. In addition, the inhibition at 48 h, 50 µM in [11] came to 43.8%. Further, in series [12], the inhibition at 48 h, 10 µM was found to be 35.4%.

Take `CN(CCCNC1=CC(=O)c2ccccc2C1=O)c1ccccc1`: in the series listed under Danio rerio [5], the Activity came out at 7.3%. Further, the inhibition at 48 h, 50 µM in [11] stood at 10.2%. Also, the inhibition at 48 h, 10 µM in series [12] was determined as 11.5%.

On to `O=C1C=C(NCCC2CCC2)C(=O)c2ccccc21`, for which, in the series filed under Danio rerio [13], the Activity came to 21.4%. The inhibition at 48 h, 50 µM in [11] was 36.3%. For the same compound, the inhibition at 48 h, 10 µM in series [12] stood at 27.2%.

Take `CCN(C)CCNC1=CC(=O)c2ccccc2C1=O`: the inhibition at 48 h, 50 µM in series [11] amounted to 101%. Moreover, in series [12], the inhibition at 48 h, 10 µM was 86.2%.

With `O=C1C=C(NCC2CCC2)C(=O)c2ccccc21`, the inhibition at 48 h, 50 µM in series [11] is 62.3%. The inhibition at 48 h, 10 µM in series [12] was determined as 33.7%.

In the case of `CCC(C)CNC1=CC(=O)c2ccccc2C1=O` (stereo not drawn), in the series listed under Danio rerio [5], the Activity is recorded as 23%. The inhibition at 48 h, 50 µM in series [11] was determined as 41.2%. For the same compound, the inhibition at 48 h, 10 µM in series [12] stood at 14.8%.

For the compound `CC(C)(C)CCNC1=CC(=O)c2ccccc2C1=O`, the inhibition at 48 h, 50 µM in series [11] was found to be 17%. In addition, in series [12], the inhibition at 48 h, 10 µM was found to be 11.9%.

For `CN(C)CCNC1=CC(=O)c2ccccc2C1=O`, the inhibition at 48 h, 50 µM in series [11] worked out at 99.8%. In addition, in [12], the inhibition at 48 h, 10 µM was 82.6%.

Consider `CCN(CC)CCNC1=CC(=O)c2ccccc2C1=O`, for which the Activity in the series filed under Danio rerio [5] is listed as -7.2%; in the series filed under Danio rerio [7], 27%. In addition, the inhibition at 48 h, 50 µM in [11] came to 100%. In addition, the inhibition at 48 h, 10 µM in [12] is 83.8%.

Take `CN(C)CCCNC1=CC(=O)c2ccccc2C1=O`: the Activity in the series listed under Danio rerio [7] is given as -2.9%. In addition, in series [11], the inhibition at 48 h, 50 µM amounted to 96.7%. Also, the inhibition at 48 h, 10 µM in [12] was 74.5%.

`CC(CO)CCNC1=CC(=O)c2ccccc2C1=O` (stereo not drawn): the Activity in the series filed under Danio rerio [5] is on record as -2.4%; in the series listed under Danio rerio [7] it was 8.2%. The inhibition at 48 h, 50 µM in series [11] was 76.7%. The inhibition at 48 h, 10 µM in [12] came to 25.7%.

As to `C=C(C)[C@@H]1CCC(C)=C[C@H]1c1c(O)cc(CCCCC)cc1O` [CANNABIDIOL], in the series with Mus musculus, the ED50 turned out to be 174 mg/kg.

As for `NC(=O)OCC(COC(N)=O)c1ccccc1` [FELBAMATE], in the series on Mus musculus, the ED50 was 97.5 mg/kg. Also, the TD50 at 1 h in [1] turned out to be 452 mg/kg.

Take `CC1=CC(=O)c2ccccc2C1=O` [MENADIONE]: in the series filed under Danio rerio [3], the EC50 came out at 3 µM. The Drug metabolism result in series [14] is “Metabolite_Detected”. In addition, the LC50 in series [8] turned out to be 6 µM. The same compound displayed a half-life in [10] of 27 min.

Turning to `CCCC(CCC)C(=O)O` [VALPROIC ACID], the ED50 with Mus musculus was determined as 289 mg/kg.

(Values after ChEMBL document CHEMBL4602726, “Discovery of the First Vitamin K Analogue as a Potential Treatment of Pharmacoresistant Seizures” (J Med Chem, 2020).)
